Calls of active or inactive are those of the source. The calls are words filed in the database; no cut-off is given here.
How the values were obtained:
[1] = molecular target: T1, Hypoxia inducible factors; HIF-1-alpha, HIF-2-alpha (Homo sapiens, UniProt Q16665+Q99814); assay: Inhibition of hypoxia-induced HIF1 activation in human T47D cells carrying […] reporter gene measured by luciferase activity; type: cell-based
In short: (§1)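 T47D cells were transiently transfected with the pTK-HRE3-luc reporter (erythropoietin HRE). They were pretreated with compound for 30 min, then held 16 h at 1% O2/5% CO2/94% N2. Luciferase activity was reported as % inhibition versus the induced control. One representative experiment, run in quadruplicate, mean ± SE.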

[2] = molecular target: T1, Hypoxia inducible factors; HIF-1-alpha, HIF-2-alpha; assay: Inhibition of hypoxia-induced HIF1 activation in human T47D cells carrying […] reporter gene measured by luciferase activity at 1.78 uM; type: cell-based; in short: as §1
T47D [3] = assay: Inhibition of hypoxia-induced secreted VEGF protein level in human T47D cells at 1 uM by ELISA; type: functional
In short: (§2)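 T47D cells seeded at 3.56×10^5/well in DMEM/F12 with 10% FBS and grown 24 h. Half the medium was replaced with serum-free medium containing compound. After a 30 min pretreatment, cells were held 16 h at 1% O2. VEGF in conditioned medium was measured by human VEGF ELISA and normalized to viable cell count (hemocytometer). Triplicate, mean ± SE, ANOVA/Fisher's PLSD.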

T47D [4] = assay: Inhibition of hypoxia-induced secreted VEGF protein level in human T47D cells at 3 uM by ELISA; type: functional; in short: as §2
T47D [5] = assay: Reduction of human T47D cell colony formation under hypoxic condition at 1 uM by clonogenic survival assay; type: functional
In short: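 T47D cells seeded at 400 cells per 100 mm dish and allowed to adhere 4 h. Half the medium was replaced with serum-free medium containing compound. After a 30 min pretreatment, cells were held 24 h at 1% O2 (normoxic comparison run in parallel). Medium was then refreshed and cells grown 2–3 weeks under normoxia. Colonies were methanol-fixed and stained with crystal violet, and those over 50 cells counted.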

T47D [6] = assay: Inhibition of human T47D cell proliferation/viability up to 100 uM after 48 hrs by MTT assay; type: functional
In short: (§3)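 Cells grown in DMEM/F12 with 10% FBS and antibiotics, seeded at 3×10^4/well, incubated 24 h at 37 °C. Compound diluted in serum-free medium, tested at 10^-9 to 10^-4 M for 48 h under normoxia. MTT added to 0.25 mg/mL final for 4 h at 37 °C, then lysed in 0.04 N HCl/isopropanol, A570 read.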

MCF7 = assay: Inhibition of human MCF7 cell proliferation/viability up to 100 uM after 48 hrs by MTT assay; type: functional; in short: as §3
MDA-MB-231 = assay: Inhibition of human MDA-MB-231 cell proliferation/viability up to 100 uM after 48 hrs by MTT assay; type: functional; in short: as §3
[7] = Inhibition of african green monkey Vero cell proliferation/viability up to 100 uM after 48 hrs by MTT assay; type: cell-based; settings: chlorocebus sabaeus, Vero cells; in short: as §3
SK-BR-3 = assay: Inhibition of human SK-BR-3 cell proliferation/viability at 100 uM after 48 hrs by MTT assay; type: functional; settings: SK-BR-3, 48 h; in short: as §3
T47D [8] = assay: Blockade of HIF1alpha protein expression in hypoxia-induced human T47D cells at 1 uM under 30 mins in normoxic condition followed by 4 hrs in hypoxic condition; type: functional, cell-based
In short: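 T47D nuclear HIF-1α (and HIF-1β) measured by Western blot of nuclear extracts. Exponentially grown cells were pretreated 30 min under normoxia (95% air), then held 4 h at 1% O2.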

[9] = Inhibition of electron transport pathway in C57B1/6 mouse liver mitochondria; type: functional
Mus musculus = species: Mus musculus; assay: Inhibition of C57B1/6 mouse liver mitochondrial activity in presence of succinate; type: functional

CC1=C[C@@H](O)C(C(C)CC[C@@H]2[C@@H](C)[C@]3(C)CC[C@@]2(C)O3)CC1 (some centres undefined) [LAURENDITERPENOL]
EC50 [1]: 400 nM | IC50 [1]: 400 nM | inhibition [2]: 88% | inhibition at 1 µM (T47D [3]): 55% | inhibition at 3 µM (T47D [4]): 80% | inhibition at 1 µM (T47D [5]): 50% | inhibition (INH) (T47D [6]): <50% | inhibition (INH) (MCF7): <50% | inhibition (INH) (MDA-MB-231): <50% | inhibition at 48 h [7]: < 50% | inhibition at 100 µM (SK-BR-3): 63% | Activity (T47D [8]): Active | IC50 [9]: 800 nM | Activity (Mus musculus): inactive

— ChEMBL document CHEMBL1148968 (J Nat Prod, 2004)
